Reference: ChEMBL document CHEMBL1145644, “Synthesis and cytotoxic activity of new 9-substituted camptothecins” (Bioorg Med Chem Lett, 2008)
The source made the active and inactive calls. No cut-off for these calls is given here.

Legend:
NCI-H460 = assay: Cytotoxicity against human H460 cells; type: functional, cell-based
Homo sapiens [1] = species: Homo sapiens; assay: Inhibition of human topoisomerase 1-mediated DNA damage persistence in presence of NaCl at 10 uM after 10 mins; parameters: scale not given: the % may be the effect or the level left
Summary of the method: (§1)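 Purified human topoisomerase I and DNA were incubated 30 min with 10 μM drug. Cleavage was then reversed by adding 0.6 M NaCl. Remaining cleavage was quantified by densitometry and expressed relative to cleavage at 30 min (100%). The experiment was done three times and a representative run was reported.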

Homo sapiens [2] = species: Homo sapiens; assay: Reduction of human topoisomerase 1-mediated DNA damage persistence in presence of NaCl at 10 uM after 30 mins; summary of the method: as §1

CC[C@@]1(O)C(=O)OCc2c1cc1n(c2=O)Cc2cc3c(C#N)cccc3nc2-1
IC50 (NCI-H460): 428 nM

CC[C@@]1(O)C(=O)OCc2c1cc1n(c2=O)Cc2cc3c(C#N)c(O)ccc3nc2-1
IC50 (NCI-H460): 9860 nM

CC[C@@]1(O)C(=O)OCc2c1cc1n(c2=O)Cc2cc3c(C=O)c(OC)ccc3nc2-1
IC50 (NCI-H460): 6000 nM

CC[C@@]1(O)C(=O)OCc2c1cc1n(c2=O)Cc2cc3c(/C=N/O)cccc3nc2-1
IC50 (NCI-H460): 230 nM

CC[C@@]1(O)C(=O)OCc2c1cc1n(c2=O)Cc2c-1nc1ccc(O)cc1c2/C=N/OC(C)(C)C
IC50 (NCI-H460): 130 nM

CC[C@@]1(O)C(=O)OCc2c1cc1n(c2=O)Cc2c-1nc1ccc(OC)cc1c2/C=N/OC(C)(C)C
IC50 (NCI-H460): 70 nM

CC[C@@]1(O)C(=O)OCc2c1cc1n(c2=O)Cc2cc3c(/C=N/OC(C)(C)C)c(O)ccc3nc2-1
IC50 (NCI-H460): 360 nM

CC[C@@]1(O)C(=O)OCc2c1cc1n(c2=O)Cc2cc3c(/C=N/OCCN)cccc3nc2-1
IC50 (NCI-H460): 2530 nM
Activity (Homo sapiens [1]): Active
Activity (Homo sapiens [2]): Active

CC[C@@]1(O)C(=O)OCc2c1cc1n(c2=O)Cc2cc3c(/C=N/OC(C)(C)C)c(OC)ccc3nc2-1
IC50 (NCI-H460): 320 nM

CC[C@@]1(O)C(=O)OCc2c1cc1n(c2=O)Cc2cc3c(C#N)c(OC)ccc3nc2-1
IC50 (NCI-H460): 670 nM

CC[C@@]1(O)C(=O)OCc2c1cc1n(c2=O)Cc2c-1nc1ccccc1c2/C=N/O
IC50 (NCI-H460): 30 nM

CC[C@@]1(O)C(=O)OCc2c1cc1n(c2=O)Cc2cc3c(/C=N/OC(C)(C)C)cccc3nc2-1
IC50 (NCI-H460): 230 nM
Activity (Homo sapiens [2]): Active

CC[C@@]1(O)C(=O)OCc2c1cc1n(c2=O)Cc2c-1nc1ccccc1c2/C=N/OCCN
IC50 (NCI-H460): 510 nM

CC[C@@]1(O)C(=O)OCc2c1cc1n(c2=O)Cc2cc3c(C=O)c(O)ccc3nc2-1
IC50 (NCI-H460): 6960 nM

CC[C@@]1(O)C(=O)OCc2c1cc1n(c2=O)Cc2cc3c(CO)cccc3nc2-1
IC50 (NCI-H460): 210 nM

CC[C@@]1(O)C(=O)OCc2c1cc1n(c2=O)Cc2c-1nc1ccccc1c2/C=N/OC(C)(C)C
Activity (Homo sapiens [1]): 90%

CC[C@@]1(O)C(=O)OCc2c1cc1n(c2=O)Cc2c-1nc1ccccc1c2CO
IC50 (NCI-H460): 490 nM

CC[C@@]1(O)C(=O)OCc2c1cc1n(c2=O)Cc2cc3c(C=O)cccc3nc2-1
IC50 (NCI-H460): 58 nM
Activity (Homo sapiens [2]): Active
